Assay [1] deals with T1, TG2 S3-2 Mut (E329A) (Homo sapiens, UniProt P21980, E329A).
T1 sequence (P21980 1-687 E329A): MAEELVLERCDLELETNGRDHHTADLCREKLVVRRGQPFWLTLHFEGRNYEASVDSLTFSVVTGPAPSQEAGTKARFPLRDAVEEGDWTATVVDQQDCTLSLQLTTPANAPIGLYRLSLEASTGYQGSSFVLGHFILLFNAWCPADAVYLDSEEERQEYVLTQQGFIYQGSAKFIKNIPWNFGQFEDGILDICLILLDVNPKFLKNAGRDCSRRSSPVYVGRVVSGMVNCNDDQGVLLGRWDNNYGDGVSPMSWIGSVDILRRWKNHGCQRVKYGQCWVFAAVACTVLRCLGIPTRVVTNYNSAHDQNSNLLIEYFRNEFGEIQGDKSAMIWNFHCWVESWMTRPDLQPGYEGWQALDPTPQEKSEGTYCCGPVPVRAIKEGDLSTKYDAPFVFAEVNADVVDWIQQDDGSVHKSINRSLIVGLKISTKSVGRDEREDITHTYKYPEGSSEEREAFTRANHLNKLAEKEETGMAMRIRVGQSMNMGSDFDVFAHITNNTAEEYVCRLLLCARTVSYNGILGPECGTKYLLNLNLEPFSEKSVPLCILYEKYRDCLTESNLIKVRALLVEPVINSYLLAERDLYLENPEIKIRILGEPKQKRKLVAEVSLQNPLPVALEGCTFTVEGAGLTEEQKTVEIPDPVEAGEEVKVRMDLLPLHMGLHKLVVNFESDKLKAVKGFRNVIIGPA
Description: steady-state kinetic analysis with S3-2 mutant. Type of assay: biochemical. The conditions noted are these: S3-2 (E329A) mutant, result in words. In a few lines: (§1)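 N-terminally His-tagged human TG2, wild type or site-directed mutant, was expressed in E. coli BAP1 and purified by Ni-NTA, anion exchange and size exclusion. Steady-state deamidation was assayed at 1 μM enzyme with varying Gln-peptide substrate concentrations. Released NH4+ was coupled to glutamate dehydrogenase with 10 mM α-ketoglutarate and 500 μM NADH in 200 mM MOPS. Ca2+ was 5 mM unless otherwise varied.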

Assay [2] deals with T2, human TG2 (Homo sapiens, UniProt P21980).
T2 sequence (P21980 1-687): T1 sequence (P21980 1-687 E329A) with A329E
The experiment in a line: kinetic analysis of irreversible inhibitors using 1 as the TG2 substrate. Type of assay: biochemical. The conditions noted are these: KM of substrate 1 used in the inhibitor analysis (Fig. 1D legend). The method, boiled down: as §1

Numbering of substitutions follows the chain as printed. Where no end group is shown, it is not given here. The star is where a group is joined. Cbz = O=C(OCc1ccccc1)*

The term Km denotes the concentration of substrate that gives half-maximal velocity. Regarding AcPQLPF [Compound 1], the “catalytic activity of S3-2 mutant against the substrate” value in assay [1] is “barely detectable”. For the same substance, the Km in assay [2] is 175 µM.

Regarding Cbz-Gln-Gly [ZQG, reference compound], in assay [1], the “catalytic activity of S3-2 mutant against the substrate” value is reported as “negligible”.

(Values after paper PMC11252922 (Proceedings of the National Academy of Sciences of the …, 2024).)
